{"data": "Published values from different studies", "target": "Receptor tyrosine-protein kinase erbB-2 (ERBB2, Homo sapiens, UniProt P04626)", "note": "Protocols differ between the studies behind these lines."}
{"SMILES": "COc1cc2ncnc(Nc3ccc(Oc4ccccc4)c(C)c3C)c2cc1OC", "read-out": "enzyme activity", "mode": "inhibitor", "tested at": "1 µM", "quantity": "inhibition", "value": "76%"}
{"SMILES": "CN(C)C(=O)Cn1cc(-c2nc([C@@](C)(c3ccc(-c4cnc(N)nc4)cc3)C3CC3)no2)cn1", "read-out": "cell-free assay", "technique": "competition with immobilised ligand", "tested at": "1 µM", "quantity": "remaining binding", "value": "100%"}
{"SMILES": "C#Cc1cccc(Nc2ncnc3cc(OCCOC)c(OCCOC)cc23)c1", "read-out": "cell-free assay", "tested at": "0.5 µM", "quantity": "remaining signal", "value": "52.8%"}
{"SMILES": "CC(=O)N1CCC(c2ccc(C(=O)NC3=NCCN3)cc2C(F)(F)F)CC1", "read-out": "cell-free assay", "technique": "competition with immobilised ligand", "tested at": "1 µM", "quantity": "remaining binding", "value": "100%"}
{"SMILES": "CCCS(=O)(=O)Nc1ccc(F)c(C(=O)c2c[nH]c3ncc(-c4ccc(Cl)cc4)cc23)c1F", "read-out": "enzyme activity", "mode": "inhibitor", "tested at": "1 µM", "quantity": "inhibition", "value": "< 10%"}
{"SMILES": "Cc1cc(NC(=O)c2cccc3cc(-c4cccc5[nH]nc(N)c45)ccc23)ccc1F", "read-out": "enzyme activity", "mode": "inhibitor", "tested at": "0.1 µM", "quantity": "activity vs control", "value": "108%"}
{"SMILES": "O=C1NC(=O)c2cc(Nc3ccc(F)cc3)c(Nc3ccc(F)cc3)cc21", "read-out": "cell-free assay", "tested at": "0.5 µM", "quantity": "remaining signal", "value": "107%"}
{"SMILES": "CC(C)(C)c1nc2c(s1)c1nc(N)ncc1c1ccc(NS(=O)(=O)c3c(F)cccc3F)c(F)c12", "read-out": "enzyme activity", "mode": "inhibitor", "technique": "radiometric", "tested at": "1 µM", "quantity": "remaining activity", "value": "109%"}
{"SMILES": "O=C(NCc1ncc(C(F)(F)F)cc1Cl)c1ccc2c(c1)C1(CCS(=O)(=O)CC1)[C@H](C1CC1)N2S(=O)(=O)c1ccc(F)cc1", "read-out": "cell-free assay", "technique": "competition with immobilised ligand", "tested at": "1 µM", "quantity": "remaining binding", "value": "100%"}
{"SMILES": "c1ccc(CNc2nc(N3CCOc4ccccc43)nc3c2CCCC3)cc1", "read-out": "target engagement in cells", "mode": "inhibitor", "technique": "chemoproteomics", "tested at": "20 mM", "quantity": "inhibition", "value": "0.8%"}
{"SMILES": "CN1CC(Oc2cnc(C#N)cc2-c2ccn3nc(NC(=O)C4CC4)cc3c2)C1", "read-out": "enzyme activity", "mode": "inhibitor", "tested at": "1 µM", "quantity": "inhibition", "value": "-3%"}
{"SMILES": "Clc1ccc(Nc2nnc(Cc3ccncc3)c3ccccc23)cc1", "read-out": "cell-free assay", "tested at": "0.5 µM", "quantity": "remaining signal", "value": "101%"}
{"SMILES": "Cc1sc(C(=O)NC2COC2)cc1-n1cc(NC(=O)Nc2c(F)cccc2Cl)cn1", "read-out": "enzyme activity", "mode": "inhibitor", "tested at": "10 µM", "quantity": "remaining activity", "value": "64.1%"}
{"SMILES": "O=C(NS(=O)(=O)c1ccc(NCC2CCOCC2)c([N+](=O)[O-])c1)c1ccc(N2CCN(Cc3ccc(C(F)(F)F)cc3-c3ccc(Cl)cc3)CC2)cc1Oc1cnc2[nH]ccc2c1", "read-out": "cell-free assay", "technique": "competition with immobilised ligand", "tested at": "1 µM", "quantity": "remaining binding", "value": "100%"}
{"SMILES": "CS(=O)(=O)Nc1cccc(-c2csc(NC(=O)CSc3nc4nccnc4c(=O)n3CCc3ccccc3)n2)c1", "read-out": "enzyme activity", "mode": "inhibitor", "tested at": "10 µM", "quantity": "inhibition", "value": "-12%"}
{"SMILES": "O=C1Nc2ccc(Cl)cc2C1=Cc1cc(Cl)c(O)c(Cl)c1", "read-out": "cell-free assay", "tested at": "0.5 µM", "quantity": "remaining signal", "value": "107%"}
{"SMILES": "C[C@H](c1ccc(F)cc1)N(Cc1cccc(C(=O)O)c1)C(=O)c1cnc2ccccc2c1", "read-out": "cell-free assay", "technique": "competition with immobilised ligand", "tested at": "1 µM", "quantity": "remaining binding", "value": "100%"}
